From article PMC10825549 (JID Innovations, 2023)

Assays:
[1] = 7-day minipig study: plasma pharmacokinetics; type: in vivo
[2] = system: Jak1/2; assay: Inhibition of IFN-γ-induced STAT phosphorylation in PBMCs; type: cell-based; conditions: Homo sapiens, PBMC, read-out: IC50 Mean ± SD
Outline: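 Ficoll-isolated human PBMCs, cryopreserved, thawed into RPMI/10% heat-inactivated FBS assay medium, 200,000 cells/well. Serially diluted test compound (final 20 μM to 2 × 10−6 μM) or 0.1% DMSO vehicle preincubated 1 h at 37 °C. Cytokine then added for 5–10 min, followed by 30 min shaking at 4 °C and lysis. Phospho-STAT5/STAT4 by MSD immunoassay, phospho-STAT1 by ELISA. IC50 reported as mean ± SD.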

[3] = target: LRRK2 (Homo sapiens, UniProt Q5S007); assay: IC50 for kinases of potential cross-over; type: biochemical
LRRK2, sequence (Q5S007 whole entry): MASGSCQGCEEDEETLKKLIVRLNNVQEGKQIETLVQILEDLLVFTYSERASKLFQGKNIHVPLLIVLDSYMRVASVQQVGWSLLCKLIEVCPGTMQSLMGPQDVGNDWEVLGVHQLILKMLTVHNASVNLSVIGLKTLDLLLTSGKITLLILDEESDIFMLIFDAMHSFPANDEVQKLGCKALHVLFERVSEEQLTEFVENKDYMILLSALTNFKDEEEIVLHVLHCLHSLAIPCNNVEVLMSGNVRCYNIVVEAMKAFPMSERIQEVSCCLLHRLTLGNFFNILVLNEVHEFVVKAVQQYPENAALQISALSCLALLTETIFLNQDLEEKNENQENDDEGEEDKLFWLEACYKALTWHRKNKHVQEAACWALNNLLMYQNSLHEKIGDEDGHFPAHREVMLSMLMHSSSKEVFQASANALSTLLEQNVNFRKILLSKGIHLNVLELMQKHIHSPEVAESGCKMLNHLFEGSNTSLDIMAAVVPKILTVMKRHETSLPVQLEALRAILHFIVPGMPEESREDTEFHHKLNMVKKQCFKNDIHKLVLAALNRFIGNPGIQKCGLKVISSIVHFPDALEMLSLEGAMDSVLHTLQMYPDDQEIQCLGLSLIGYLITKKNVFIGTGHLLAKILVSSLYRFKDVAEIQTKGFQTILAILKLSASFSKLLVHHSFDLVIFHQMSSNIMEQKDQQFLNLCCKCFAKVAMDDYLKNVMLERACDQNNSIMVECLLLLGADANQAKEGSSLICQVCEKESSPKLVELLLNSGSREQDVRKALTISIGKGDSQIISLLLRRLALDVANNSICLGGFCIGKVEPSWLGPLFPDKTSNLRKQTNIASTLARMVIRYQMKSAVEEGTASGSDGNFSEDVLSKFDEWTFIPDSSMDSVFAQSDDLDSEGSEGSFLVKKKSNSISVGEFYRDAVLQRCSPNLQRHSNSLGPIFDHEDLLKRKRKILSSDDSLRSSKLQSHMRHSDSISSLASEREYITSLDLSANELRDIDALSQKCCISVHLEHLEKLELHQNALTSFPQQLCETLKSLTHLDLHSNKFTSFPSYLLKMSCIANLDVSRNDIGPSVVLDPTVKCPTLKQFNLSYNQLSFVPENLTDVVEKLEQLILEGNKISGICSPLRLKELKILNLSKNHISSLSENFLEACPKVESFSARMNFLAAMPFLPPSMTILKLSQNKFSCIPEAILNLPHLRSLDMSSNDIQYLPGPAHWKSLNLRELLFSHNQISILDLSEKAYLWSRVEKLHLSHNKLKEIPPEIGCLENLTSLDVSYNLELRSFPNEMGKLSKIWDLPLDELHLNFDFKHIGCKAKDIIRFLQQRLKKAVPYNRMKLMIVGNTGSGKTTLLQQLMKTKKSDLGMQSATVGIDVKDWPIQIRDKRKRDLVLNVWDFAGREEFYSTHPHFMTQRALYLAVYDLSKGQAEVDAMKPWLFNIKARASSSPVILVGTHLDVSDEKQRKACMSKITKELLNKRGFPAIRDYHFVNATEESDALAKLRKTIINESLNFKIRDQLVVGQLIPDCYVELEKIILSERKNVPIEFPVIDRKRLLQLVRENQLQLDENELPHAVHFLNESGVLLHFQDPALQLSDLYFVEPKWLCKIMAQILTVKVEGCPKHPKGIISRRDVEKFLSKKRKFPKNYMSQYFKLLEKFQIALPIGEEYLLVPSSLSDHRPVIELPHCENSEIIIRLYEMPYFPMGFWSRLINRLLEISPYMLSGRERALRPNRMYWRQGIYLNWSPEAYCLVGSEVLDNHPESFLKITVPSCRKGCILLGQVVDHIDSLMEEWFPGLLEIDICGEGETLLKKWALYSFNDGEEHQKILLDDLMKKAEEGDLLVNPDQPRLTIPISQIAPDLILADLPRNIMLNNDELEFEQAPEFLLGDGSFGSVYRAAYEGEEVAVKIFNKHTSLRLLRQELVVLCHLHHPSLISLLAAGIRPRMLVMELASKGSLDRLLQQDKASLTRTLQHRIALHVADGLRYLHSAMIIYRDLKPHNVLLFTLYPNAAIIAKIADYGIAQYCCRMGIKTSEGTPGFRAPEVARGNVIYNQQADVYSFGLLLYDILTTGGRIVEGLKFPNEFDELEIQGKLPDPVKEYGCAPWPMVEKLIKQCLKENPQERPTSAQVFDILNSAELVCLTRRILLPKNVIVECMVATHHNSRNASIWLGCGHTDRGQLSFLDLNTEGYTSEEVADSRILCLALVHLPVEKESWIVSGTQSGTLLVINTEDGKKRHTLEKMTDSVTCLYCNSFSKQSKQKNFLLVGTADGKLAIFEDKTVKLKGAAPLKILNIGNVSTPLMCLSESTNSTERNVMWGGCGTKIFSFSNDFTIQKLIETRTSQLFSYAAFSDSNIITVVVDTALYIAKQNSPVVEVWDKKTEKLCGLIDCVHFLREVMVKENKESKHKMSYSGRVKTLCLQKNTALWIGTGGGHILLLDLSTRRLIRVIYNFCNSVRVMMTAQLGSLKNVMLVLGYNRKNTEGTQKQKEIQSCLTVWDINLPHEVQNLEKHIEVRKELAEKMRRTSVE

[4] = target: MARK1 (Homo sapiens, UniProt Q9P0L2); assay: IC50 for kinases of potential cross-over; type: biochemical
MARK1, sequence (Q9P0L2 whole entry): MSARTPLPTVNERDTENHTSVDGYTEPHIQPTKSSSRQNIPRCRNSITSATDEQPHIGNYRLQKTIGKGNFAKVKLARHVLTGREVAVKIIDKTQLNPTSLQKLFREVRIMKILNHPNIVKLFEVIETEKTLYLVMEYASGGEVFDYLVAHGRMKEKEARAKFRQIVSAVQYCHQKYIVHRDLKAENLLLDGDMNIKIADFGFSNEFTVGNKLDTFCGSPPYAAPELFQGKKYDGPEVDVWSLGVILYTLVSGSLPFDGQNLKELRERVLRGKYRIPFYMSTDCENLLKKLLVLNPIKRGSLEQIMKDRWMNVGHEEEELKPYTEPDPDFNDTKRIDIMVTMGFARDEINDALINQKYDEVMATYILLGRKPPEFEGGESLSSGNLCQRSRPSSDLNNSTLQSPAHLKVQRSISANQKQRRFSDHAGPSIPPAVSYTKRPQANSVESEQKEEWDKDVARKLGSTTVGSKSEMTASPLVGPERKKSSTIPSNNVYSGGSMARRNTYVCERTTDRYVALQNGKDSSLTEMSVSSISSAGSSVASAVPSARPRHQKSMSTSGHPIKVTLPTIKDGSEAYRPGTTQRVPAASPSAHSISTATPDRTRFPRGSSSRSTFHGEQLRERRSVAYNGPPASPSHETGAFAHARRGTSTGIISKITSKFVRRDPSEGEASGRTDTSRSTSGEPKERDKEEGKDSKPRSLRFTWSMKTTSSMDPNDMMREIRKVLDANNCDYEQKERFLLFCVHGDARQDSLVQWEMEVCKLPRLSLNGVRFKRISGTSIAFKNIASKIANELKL

[5] = Metabolic stability in liver microsomes; type: in vitro ADME; conditions: monkey
Outline: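 Test compound from 1 mM DMSO solution preincubated 5 min with dog, human, monkey, rat or minipig liver microsomes. NADPH (10 mM) then added. Reactions stopped at 0, 5, 15 and 30 min with 0.05% formic acid in acetonitrile containing loperamide internal standard. Supernatants analysed by LC-MS/MS; n = 1 per microsome species.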

[6] = target: CYP3A4 (Homo sapiens, UniProt P08684); assay: Cytochrome P450 phenotyping; type: in vitro ADME; conditions: recombinant human CYP3A4; with NADPH; 30 minutes; n = 1
CYP3A4, sequence (P08684 whole entry): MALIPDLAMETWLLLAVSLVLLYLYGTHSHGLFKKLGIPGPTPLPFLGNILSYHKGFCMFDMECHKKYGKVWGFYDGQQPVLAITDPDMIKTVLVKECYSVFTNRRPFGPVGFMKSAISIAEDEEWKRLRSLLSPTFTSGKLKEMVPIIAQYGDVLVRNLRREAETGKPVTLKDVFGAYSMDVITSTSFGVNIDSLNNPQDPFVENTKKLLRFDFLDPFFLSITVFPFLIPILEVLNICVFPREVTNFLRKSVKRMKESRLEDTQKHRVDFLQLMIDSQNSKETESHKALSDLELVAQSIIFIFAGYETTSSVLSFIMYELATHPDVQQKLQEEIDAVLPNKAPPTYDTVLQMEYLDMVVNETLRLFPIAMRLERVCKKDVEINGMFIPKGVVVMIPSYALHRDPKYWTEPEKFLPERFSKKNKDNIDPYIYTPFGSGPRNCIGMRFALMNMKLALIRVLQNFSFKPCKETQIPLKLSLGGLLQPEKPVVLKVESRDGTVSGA
Outline: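 Recombinant human CYP3A4 was prepared at 100 nM, and a 2 μM dosing solution of test compound in DMSO was added on ice. After prewarming, 8 mM NADPH solution or blank buffer was added for 30 minutes. Acetonitrile with internal standard stopped the reaction. The plate was shaken and centrifuged, and the supernatant was analysed by LC-MS/MS; n = 1.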

[7] = target: Jak1 (Homo sapiens, UniProt P23458); assay: Inhibition of catalytic domain activity, Jak1; type: biochemical
Jak1, sequence (P23458 875-1153 limits assumed): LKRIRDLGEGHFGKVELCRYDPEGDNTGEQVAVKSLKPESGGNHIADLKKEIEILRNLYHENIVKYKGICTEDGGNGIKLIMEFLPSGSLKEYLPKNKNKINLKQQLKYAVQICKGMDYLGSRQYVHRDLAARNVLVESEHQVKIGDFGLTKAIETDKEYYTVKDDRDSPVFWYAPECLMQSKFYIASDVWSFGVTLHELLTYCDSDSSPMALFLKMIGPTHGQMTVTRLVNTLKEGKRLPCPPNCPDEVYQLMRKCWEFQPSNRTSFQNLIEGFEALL
Outline: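 Z′-LYTE biochemical kinase assay run by the vendor per manufacturer's protocol. Each kinase plate carried 0%/100% phosphorylation and 0%/100% inhibition controls. Development-reaction and compound-fluorescence interference controls at each compound concentration. n = 1 per kinase.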

[8] = male, plasma, topical, 160 mg/day

In the case of CCOC(=O)c1cnc2[nH]ccc2c1N[C@@H]1CCCN(C(=O)CC#N)C1 [ATI-1777, ethyl (R)-4-((1-(2-cyanoacetyl)piperidin-3-yl)amino)-1H-pyrrolo[2,3-b]pyridine-5-carboxylate], the systemic exposure ([1]; 2% solution, 7 consecutive days, LLOQ = 0.5 ng/ml, at most time points) is reported as “unquantifiable”, the concentration at 0 h [1, 8] is reported as 0 ng/mL and the concentration at 1 h [1, 8] is reported as 0 ng/mL. It also gave a concentration at 2 h [1, 8] of 0.387 ng/mL, a concentration at 4 h [1, 8] of 0.221 ng/mL and a concentration at 8 h [1, 8] of 0.391 ng/mL. It also gave a concentration at 12 h [1, 8] of 0 ng/mL, a concentration at 24 h [1, 8] of 0 ng/mL and an IC50 [2] of 97 ± 34 nM. The IC50 [3] was 48 nM, the “Fold Selectivity” value ([3]; LRRK2 vs Jak1 (= 1)) was 32 fold and the IC50 [4] was 1250 nM. The “Fold Selectivity” value ([4]; MARK1 vs Jak1 (= 1)) was 833 fold, the CLint scaled [5] was 939 mL/min/kg and the microsomal CLint [5] was 264 µL/min/mg. For the same compound, the half-life ([5]; T1/2, Study 1, n = 1) was 2.16 min, the half-life ([5]; T1/2, Study 2, n = 1) was 5 min and the “Percentage Remaining” value [6] was 0.56%. For the same compound, the IC50 [7] was 1.5 nM and the “Fold Selectivity” value ([7]; Jak1 reference line of Table 2) was 1 fold.
